# FGF22 binding: binders of human FGF22 protein, primary screen, FGF22 synaptogenesis inhibitor project, biophysical, thermal shift, single point | Fibroblast growth factor 22 (Homo sapiens), Q9HCT0 | recombinant FGF22 thermal shift, SYPRO orange fluorescence; percent of sucrose octasulfate shift, DMSO zero | activity (Tm shift, normalised), % at 9.99 µM | hit rate 1.5% among 340,000;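 active = mean Tm shift, scaled 0 neutral to 100 positive control, at about 1.3% or above, every replicate too, limit read from the data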
# Target sequence (Q9HCT0 whole entry, looked up): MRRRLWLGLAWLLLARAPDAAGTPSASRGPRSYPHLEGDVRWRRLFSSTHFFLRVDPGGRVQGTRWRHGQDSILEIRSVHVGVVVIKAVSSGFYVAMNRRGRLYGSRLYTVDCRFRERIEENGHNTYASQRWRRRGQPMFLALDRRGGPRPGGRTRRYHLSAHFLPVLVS
# Rtt109 HAT inh: inhibitors of C. albicans Rtt109/Vps75 HAT, primary screen, biochemical, ThioGlo CoA-SH fluorescence, plate reader | AID 540336, 2011 | hit rate 0.16% among 330,000 | Histone acetyltransferase RTT109 (Candida albicans (strain SC5314 / ATCC MYA-2876)), … | purified Rtt109/Vps75, 4 h | inhibition, % at 34.9 µM;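 active = inhibition of at least 50% in every replicate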
# Efflux pump inh: inhibitors of Candida efflux pumps in yeast, primary screen, S. cerevisiae, Nile Red, multiplex; S. cerevisiae Candida pump triplex; hit rate 0.44% among 330,000; inhibition, % at 10 µM;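 active = plate passing quality check with inhibition over a set limit, or well fluorescence over plate mean plus 4 SD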;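 note: Nile Red retained in pooled yeast measured as flow cytometry median fluorescence; 0% = buffer negative control and 100% = Enniatin B positive control; higher means more Nile Red kept so more efflux inhibition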
# ASAP1 GAP inh: inhibitors of human ASAP1 ArfGAP activity, primary screen, biochemical, fluorescence polarization; Arf-GAP with SH3 domain, ANK repeat and PH domain-containing protein 1 (Homo sapiens), …; ASAP1-stimulated ARF1 GTP hydrolysis, GDP FP detection; inhibition, % at 16.5 µM; hit rate 0.19% among 360,000; in the data active = inhibition above about 25%;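 note: 0% = vehicle with enzyme and substrate and 100% = no enzyme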
# Target sequence (Q9ULH1 325-724 limits assumed): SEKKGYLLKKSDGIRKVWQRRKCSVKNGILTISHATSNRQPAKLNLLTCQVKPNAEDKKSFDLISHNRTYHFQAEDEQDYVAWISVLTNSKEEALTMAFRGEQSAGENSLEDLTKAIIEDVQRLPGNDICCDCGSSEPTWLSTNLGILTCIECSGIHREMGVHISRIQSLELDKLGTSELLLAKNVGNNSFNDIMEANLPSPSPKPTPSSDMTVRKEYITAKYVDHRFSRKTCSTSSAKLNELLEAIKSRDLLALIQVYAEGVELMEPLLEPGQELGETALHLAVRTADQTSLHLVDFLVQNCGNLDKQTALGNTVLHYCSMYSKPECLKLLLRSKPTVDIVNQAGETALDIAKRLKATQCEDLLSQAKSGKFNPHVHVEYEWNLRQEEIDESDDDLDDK
# ARFGAP1 inh: inhibitors of rat ARFGAP1 GAP activity, primary screen, biochemical, fluorescence polarization, GDP tracer | ADP-ribosylation factor GTPase-activating protein 1 (Rattus norvegicus), Q62848 | Arfgap1-stimulated ARF1 GTP hydrolysis, GDP FP detection | inhibition, % at 16.5 µM | hit rate 0.26% among 360,000 | AID 651572, 2012;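 active = inhibition above a per-plate limit, mean inhibition of low control wells plus 3 SD, cut at about 25% in these data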;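 note: 0% = DMSO wells with enzyme and 100% = wells lacking Arfgap1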
#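 Assay system: purified rat His6-Arfgap1 residues 1-136 (GAP domain); Reagent: human Δ17 ARF1 bound to GTP; Dosing: 16.5 µM single point, 1.26% DMSO; Times: GTP hydrolysis reaction 2 h at 25 °C; Signal: FP, GDP Alexa 633 tracer displaced from anti-GDP antibody, 620/688 nm; Measure: % inhibition from polarization.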
# Numbers without * were called inactive; . = no result shown; + = active, no number. In the library only some 1.9% were active in any assay of this set; here they are far more common.
SMILES,FGF22 binding,Rtt109 HAT inh,Efflux pump inh,ASAP1 GAP inh,ARFGAP1 inh
O=C(O)/C=C/C(=O)c1ccc2c(c1)CCc1ccccc1-2,0,144*,0,1,-2
Cn1ccsc1=NC(=O)c1ccc(CS(C)(=O)=O)cc1,0,-8,0,-8,-1
COc1ccc(NC(=O)CSc2nnc(-c3ccccc3)n2N)cc1,.,59*,0,1,5
Cc1cc(C(=O)Nc2cccc3c2O[C@@H](CN(C)Cc2ccncc2)[C@@H](C)CN([C@H](C)CO)C3=O)n(C)n1,0,.,.,.,.
O=C1C(Cl)=C(N2CCOCC2)C(=O)N1c1ccccc1Cl,0,162*,0,.,.
COc1ccc(C(=O)Nc2ccc(S(=O)(=O)N3CCOCC3)cc2)cc1,0,.,0,15,16
Cn1c(SCC(=O)Nc2ccc3c(c2)OCCO3)nnc1-c1cccnc1,0,-1,0,-2,-2
COc1cccc(C(=O)CN2CCN(S(=O)(=O)c3cccc([N+](=O)[O-])c3)CC2)c1,43*,.,0,2,3
Cc1ccccc1C(=O)N/N=C1\SCC(=O)N1Cc1ccco1,44*,-2,0,-3,-11
COc1ccc(C(=O)NCc2nnc(SCC(=O)N3CCC(C)CC3)o2)cc1,44*,1,0,4,13
C[C@@H]1CCCCO[C@H](CN(C)C(=O)Nc2ccc(C(F)(F)F)cc2)[C@@H](C)CN([C@H](C)CO)C(=O)c2cc(NS(=O)(=O)c3cn(C)cn3)ccc2O1,1.5*,.,.,.,.
CC(C)C(=O)N=C1SC2CS(=O)(=O)CC2N1Cc1ccccc1 (configuration not stated),43*,11,0,-5,-7
O=C(O)CC(C(=O)OCC1CCCO1)N1CCOCC1 (configuration not stated),.,1,0,10,-11
CCCCc1ccc(NC(=S)N2CCN(c3ncccn3)CC2)cc1,43*,2,0,-7,9
O=C(N/N=C/c1ccc(C(=O)O)cc1)C(=O)N1CCCCCC1,0,-2,0,-3,-4
COc1ccc(-c2ccc3c(c2)C2CC3CCN2Cc2ccc(OC(F)(F)F)cc2)cc1 (configuration not stated),43*,-6,.,-5,11
Cn1cc(CNCc2cnc3ccccn23)c(-c2ccc(Oc3ccccc3)cc2)n1,44*,.,0,-1,3
NCC[C@H]1CC[C@@H](NC(=O)C2CCC2)[C@@H](CO)O1,0,.,.,.,.
Cc1ccc(N2C(=O)c3cccc4c([N+](=O)[O-])ccc(c34)C2=O)c2cccnc12,41,-5,0,-5,8
C[C@@H]1CN([C@@H](C)CO)S(=O)(=O)c2ccc(C3=CCCC3)cc2O[C@H]1CN(C)C(=O)Nc1ccc2c(c1)OCO2,0,.,.,.,.
Cc1cc(NCCN2CCOCC2)c2ccc3ccccc3c2n1,43*,36,0,2,-1
O=C(NCCN1CCN(c2ccccc2)CC1)c1ccc2c(c1)[nH]c(=S)n1c3ccccc3nc21,43*,-2,0,-5,-1
Cc1ccc(CN2CCN(Cc3cn(C(C)C)c4ccccc34)CC2CCO)o1 (configuration not stated),0,-4,0,5,-7
Oc1ccc(/C=N/N=C/c2ccc(O)cc2)cc1,66*,-5,0,-3,6
NC(=O)Nc1ccc(C(=O)OCC(=O)c2c[nH]c3ccccc23)cc1,44*,-10,0,5,-10
SMILES,FGF22 binding,Rtt109 HAT inh,Efflux pump inh,ASAP1 GAP inh,ARFGAP1 inh
CN1C(=O)Cc2cc(S(=O)(=O)NCCc3ccccc3)ccc21,0,5,0,-6,4
CCn1cc(C(=O)N2CCN(c3ccccn3)CC2)c2cc(OC)c(OC)cc2c1=O,.,-1,0,-3,6
CCOC(=O)c1sc2ccc(S(=O)(=O)N3CCOCC3)cc2c1N,.,4,0,2,16
Cc1ccc(-c2nnc(Nc3ccc(CC(N)=O)cc3)c3ccccc23)cc1S(N)(=O)=O,0,-1,1.7*,13,8
Cc1nn(Cc2ccccc2)c(C)c1/C=N/NC(=O)CNc1cccc(C(F)(F)F)c1,0,0,0,-3,-8
O=C(NC1CCCCC1)C1CCC(=O)N(C2CC2)C1 (configuration not stated),0,-3,0,0,-4
CC(Oc1ccc(Cl)cc1Cl)c1nc(-c2ccc(NC(=O)c3cccnc3)cc2)no1 (configuration not stated),.,-4,0,14,4
Cc1occc1C(=O)OCC(=O)Nc1ccc(F)cc1,.,3,0,9,5
COc1ccc(S(=O)(=O)N2CCN(c3ccccn3)CC2)cc1OC,.,53*,0,-8,-3
Cc1ccc(/C=N/NC(=O)c2cc(C3CC3)nc3ccccc23)o1,43*,-2,0,7,3
CCC(=O)N(C)C[C@@H]1Oc2cc(C#Cc3ccccn3)ccc2S(=O)(=O)N([C@H](C)CO)C[C@H]1C,0,.,.,.,.
CC1Cc2ccccc2N1C(=O)c1ccc(N2CCCCC2)c([N+](=O)[O-])c1 (configuration not stated),0,-2,-2,-5,-2
COP(=O)(OC)C(=NNS(=O)(=O)c1ccc(C)cc1)c1ccccc1,0,.,.,-15,4
Cc1ccc(OCCCC(=O)Nc2ccc(S(N)(=O)=O)cc2)cc1,43*,14,0,-4,-5
COc1ccc(C(=O)/C=C2\NCCc3cc(OC)c(OC)cc32)cc1OC,0,3,0,6,4
Cn1nc(C(C)(C)C)c([N+](=O)[O-])c1C(=O)N1CCOCC1,0,10,0,1,-6
CC(=O)c1ccc(N2CCN(CC(O)COC(c3ccccc3)c3ccccc3)CC2)cc1 (configuration not stated),0,55*,0,-8,7
O=C(Nc1ccccc1)Nc1ccc2snnc2c1,.,7,0,19,-4
CCOc1[nH]n(-c2ccc(Cl)cc2)c(=O)c1C=NCC(=O)OC,0,-8,0,11,-4
Cc1cccc(C(=O)OCc2cc(=O)oc3c(C)c(C)ccc23)c1O,.,-1,-1,.,.
CCN(c1ccc(OC)cc1)S(=O)(=O)c1nnc(NC(=O)COc2ccc(C)cc2)s1,.,57*,0,.,.
O=C(COC(=O)c1ccc(Br)o1)NCc1ccc(F)cc1,27*,8,1,8,19
O=C(CSc1ncn[nH]1)NC1CCCc2ccccc21 (configuration not stated),43*,2,0,-1,0
CCOC(=O)c1c(C)oc2c(CC(=O)c3ccccc3)c(Cl)c(O)c(O)c12,.,58*,0,-9,11

# Assay outcomes (PubChem BioAssay)
